Laboratory results as given in publication PMC10633821 (RSC Advances, 2023).

Assays:
Type in all cases: cell-based
MCF-7 cells [1] = test: MTT assay, anti-proliferative activity on MCF-7 cells; details: Homo sapiens, MCF7, 48 h, read-out: IC50, growth/viability of MCF-7 cells
MCF-7 cells [2] = test: Annexin V-FITC/PI assay of apoptosis and necrosis; details: MCF-7, 3b at IC50 (1.85 μM), 48 h
Method in brief: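 MCF-7 cells were treated for 48 h, then harvested and washed twice in PBS by centrifugation (180 g, 10 min, 4 °C). Cells were resuspended in binding buffer with Annexin V-FITC for 10 min at ambient temperature, then diluted with more binding buffer. PI was added immediately before FACS Calibur flow cytometry to separate apoptotic from necrotic cells.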

[3] = MTT assay, cytotoxicity on normal breast cells MCF-10A; details: human, MCF-10A cells (normal breast cells)
MCF-7 cells [4] = test: Cell cycle analysis by flow cytometry; details: MCF-7, 3b at IC50 (1.85 μM), 48 h
Method in brief: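 MCF-7 cells were seeded, held 12 h at 37 °C, then treated for 48 h. Cells were collected and fixed in 75% ethanol at 20 °C for 18 h. They were rinsed in PBS, centrifuged, and exposed to RNase plus propidium iodide. DNA content was read by FACS Calibur flow cytometry to give cell-cycle phase distribution.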

[5] = molecular target: human DNA topoisomerase II-β (TOPII-β) (Homo sapiens, UniProt Q02880); test: Topoisomerase II activity in MCF-7 cells; details: ELISA kit
Method in brief: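 Sandwich ELISA for human TOPII-β, run per the kit protocol. Standards and samples were incubated 2 h at 37 °C, then biotin-antibody 1 h at 37 °C, three washes, HRP-avidin 1 h at 37 °C and five washes. TMB substrate was added for 15–30 min at 37 °C in the dark, then stop solution. OD450 was read within 5 min, in triplicate.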

Chain of human DNA topoisomerase II-β (TOPII-β) (Q02880 whole entry): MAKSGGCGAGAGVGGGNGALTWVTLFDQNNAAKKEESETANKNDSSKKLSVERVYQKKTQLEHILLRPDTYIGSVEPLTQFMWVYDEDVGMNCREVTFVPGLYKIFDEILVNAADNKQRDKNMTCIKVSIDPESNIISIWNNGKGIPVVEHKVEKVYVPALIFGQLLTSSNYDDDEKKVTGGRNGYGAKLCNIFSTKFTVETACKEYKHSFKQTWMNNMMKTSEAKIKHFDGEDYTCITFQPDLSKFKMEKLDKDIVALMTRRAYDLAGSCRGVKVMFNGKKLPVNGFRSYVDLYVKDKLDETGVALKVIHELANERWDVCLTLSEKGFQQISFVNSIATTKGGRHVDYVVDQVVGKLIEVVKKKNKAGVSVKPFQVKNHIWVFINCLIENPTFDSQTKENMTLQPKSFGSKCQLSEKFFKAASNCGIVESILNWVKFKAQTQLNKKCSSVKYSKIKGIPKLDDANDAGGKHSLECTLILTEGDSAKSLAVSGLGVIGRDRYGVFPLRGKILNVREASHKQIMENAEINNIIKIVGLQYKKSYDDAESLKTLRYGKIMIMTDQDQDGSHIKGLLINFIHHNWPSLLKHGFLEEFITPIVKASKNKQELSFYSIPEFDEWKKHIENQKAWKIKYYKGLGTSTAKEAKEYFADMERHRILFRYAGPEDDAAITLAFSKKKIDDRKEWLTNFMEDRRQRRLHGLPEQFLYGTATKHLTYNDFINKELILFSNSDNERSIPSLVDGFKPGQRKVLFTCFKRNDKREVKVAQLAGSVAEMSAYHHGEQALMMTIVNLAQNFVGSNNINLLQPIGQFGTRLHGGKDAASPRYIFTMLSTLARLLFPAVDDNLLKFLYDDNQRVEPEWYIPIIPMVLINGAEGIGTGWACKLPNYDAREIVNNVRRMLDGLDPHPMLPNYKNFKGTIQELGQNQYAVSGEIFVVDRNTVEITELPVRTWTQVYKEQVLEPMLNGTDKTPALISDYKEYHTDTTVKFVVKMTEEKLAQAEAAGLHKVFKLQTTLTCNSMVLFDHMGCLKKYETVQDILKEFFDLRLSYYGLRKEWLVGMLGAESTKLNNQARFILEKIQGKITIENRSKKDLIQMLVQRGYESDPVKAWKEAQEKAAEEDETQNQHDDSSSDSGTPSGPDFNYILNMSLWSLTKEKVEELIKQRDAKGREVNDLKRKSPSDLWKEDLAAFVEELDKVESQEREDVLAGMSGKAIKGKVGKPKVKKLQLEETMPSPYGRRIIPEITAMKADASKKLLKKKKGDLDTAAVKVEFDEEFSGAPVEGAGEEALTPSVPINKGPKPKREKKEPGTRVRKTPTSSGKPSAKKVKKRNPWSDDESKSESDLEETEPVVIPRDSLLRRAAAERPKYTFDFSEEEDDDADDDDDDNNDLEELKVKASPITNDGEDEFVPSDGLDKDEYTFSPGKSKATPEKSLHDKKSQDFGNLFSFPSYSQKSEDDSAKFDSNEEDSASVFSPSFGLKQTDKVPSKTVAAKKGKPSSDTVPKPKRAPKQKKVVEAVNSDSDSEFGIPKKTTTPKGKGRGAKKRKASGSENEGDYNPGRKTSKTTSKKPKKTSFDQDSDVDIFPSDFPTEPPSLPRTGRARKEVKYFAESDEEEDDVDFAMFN

COc1ccc(Br)c2cc(-c3cnc4ccccc4n3)c(=O)oc12 [compound 5, 2-(5-bromo-8-methoxy-coumarin-3-yl)-quinoxaline]
IC50 (MCF-7 cells [1]): 55 µM

Oc1c(N=Nc2ccccc2)cc(Br)cc1C1=CNc2ccccc2N1 [compound 7, 2-(5-bromo-3-phenylazo-2-hydroxyphenyl)-1,4-dihydro quinoxaline]
IC50 (MCF-7 cells [1]): 8.6 µM

COc1cccc2cc(C3=Nc4ccccc4NC3)c(=O)oc12 [compound 3b, 2-(8-Methoxy-coumarin-3yl)-3,4-dihydroquinoxaline]
increase in early apoptosis vs untreated control (MCF-7 cells [2]): 51.7 fold
increase in programmed cell death vs untreated cells (MCF-7 cells [2]): 21 fold
proportion of cells in late-stage apoptosis (MCF-7 cells [2]; control 0.29%): 12.42%
proportion of cells in early apoptosis (MCF-7 cells [2]; control 0.51%): 26.39%
proportion of cells suffering necrosis (MCF-7 cells [2]; untreated 1.2%): 3.58%
total programmed cell death (MCF-7 cells [2]; untreated cells 2.02%): 42.39%
IC50 at 48 h [3]: 33.7 ± 2.04 µM
IC50 (MCF-7 cells [1]): 1.85 ± 0.11 µM
percentage of cells in the pre-G1 phase (MCF-7 cells [4]; untreated control 2.02%): 42.39%
percentage of cells in the G2/M phase (%DIP G2/M) (MCF-7 cells [4]; untreated control 11.65%): 6.52%
proportion of cells in the S phase (%DIP S) (MCF-7 cells [4]; untreated control 32.89%): 47.12%
percentage of cells in the G0/G1 phase (%DIP G1) (MCF-7 cells [4]; untreated control 55.46%): 46.36%
reduction of topo II enzyme in comparison to untreated control cells [5]: 6.5 fold

COc1cccc2cc(-c3cnc4ccccc4n3)c(=O)oc12 [compound 4b, 2-(8-Methoxycoumarin-3-yl)-quinoxaline]
IC50 (MCF-7 cells [1]): 4.08 µM
